Reference: ChEMBL document CHEMBL4673249, “Anticancer Effects of Honokiol via Mitochondrial Dysfunction Are Strongly Enhanced by the Mitochondria-Targeting Carrier Berberine” (J Med Chem, 2020)
Calls of active or inactive are those of the source. No cut-off for these calls is given here.

Experiments:
[1] = test system: A2780; test: Antiproliferative activity against human A2780 cells assessed as reduction in cell viability after 48 hrs by MTT assay; assay type: functional, cell-based; details: A2780, 48 h
How it was run: (§1)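 Cell lines grown at 37 °C in 5% CO2: A2780, A549, HL7702 and PC3 in RPMI 1640; HT29 in McCoy's 5A; HepG2 and PANC-1 in DMEM; all media with 10% FBS and penicillin/streptomycin. Cells seeded and left overnight, then exposed to compound for 48 h. MTT (5 mg/mL solution) added for 4 h at 37 °C, formazan dissolved in DMSO, absorbance read at 570 nm. IC50 taken from viability; run in triplicate.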

[2] = test system: A549; test: Antiproliferative activity against human A549 cells assessed as reduction in cell viability after 48 hrs by MTT assay; assay type: functional, cell-based; details: A549, 48 h; how it was run: as §1
[3] = test system: L02; test: Antiproliferative activity against human L02 cells assessed as reduction in cell viability after 48 hrs by MTT assay; assay type: cell-based; details: L02, 48 h; how it was run: as §1
[4] = test system: HepG2; test: Antiproliferative activity against human HepG2 cells assessed as reduction in cell viability after 48 hrs by MTT assay; assay type: functional, cell-based; details: HepG2, 48 h; how it was run: as §1
[5] = test system: PC-3; test: Antiproliferative activity against human PC-3 cells assessed as reduction in cell viability after 48 hrs by MTT assay; assay type: functional, cell-based; details: PC-3, 48 h; how it was run: as §1
[6] = test system: HepG2; test: Induction of morphological changes in human HepG2 cells assessed as accumulation of cytoplasmic vacuoles >30 uM after 24 hrs by optical microscopic method; assay type: functional, cell-based; details: dose microM >30, time 24.0 hrs
[7] = test system: HT-29; test: Antiproliferative activity against human HT29 cells assessed as reduction in cell viability after 48 hrs by MTT assay; assay type: functional, cell-based; details: HT-29, 48 h; how it was run: as §1
[8] = test system: PANC-1; test: Antiproliferative activity against human PANC1 cells assessed as reduction in cell viability after 48 hrs by MTT assay; assay type: functional, cell-based; details: PANC-1, 48 h; how it was run: as §1
[9] = Drug uptake in human HepG2 cells mitochondria at 5 uM after 12 hrs by HPLC analysis; assay type: ADME; details: hepg2, 12 h
How it was run: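 HepG2 cells given 5 μM for 12 h, then homogenized in mitochondrial extraction reagent. Spun at 600 g, 4 °C, 10 min; supernatant spun again at 11000 g, 4 °C, 10 min, and the pellet taken as mitochondria. Drug content by HPLC on a C18 column with methanol–0.1% acetic acid (80:20), detection at 265 nm. Run thrice.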

[10] = test system: HepG2; test: Induction of morphological changes in human HepG2 cells assessed as accumulation of cytoplasmic vacuoles at 4 uM after 24 hrs by optical microscopic method; assay type: functional, cell-based
How it was run: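 Cells grown at 37 °C, 5% CO2 in media with 10% FBS and penicillin/streptomycin, then treated with compound. Cytoplasmic vacuoles judged by optical microscopy. Time course at 4 μM, or 10 h exposure across increasing concentrations.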

[11] = test system: HepG2; test: Induction of morphological changes in human HepG2 cells assessed as accumulation of cytoplasmic vacuoles at 40 uM after 24 hrs by optical microscopic method; assay type: functional, cell-based
[12] = test system: HepG2; test: Synergistic antiproliferative activity against human HepG2 cells assessed as combination index after 48 hrs in presence HN by MTT assay; assay type: functional
[13] = test system: HepG2; test: Synergistic antiproliferative activity against human HepG2 cells assessed as combination index after 48 hrs in presence BBR by MTT assay; assay type: functional
[14] = test system: HepG2; test: Synergistic antiproliferative activity against human HepG2 cells assessed as combination index at 20 to 80 uM after 48 hrs in presence of 10 to 40 uM HN by MTT assay; assay type: functional; details: dose 20-80 µM

What does the source list for `C=CCc1ccc(O)c(-c2ccc(O)c(CC=C)c2)c1` [HONOKIOL]?
IC50 [1]: 31.6 µM; IC50 [2]: 38 µM; IC50 [3]: 25.5 µM; IC50 [4]: 23.9 µM; IC50 [5]: 29 µM; Activity [6]: Active; IC50 [7]: 31.6 µM; IC50 [8]: 31.2 µM; Drug uptake [9]: 17.8 µM

Which IC50 [1] does the source give for `C=CCc1ccc(OCCCCCc2c3[n+](cc4c(OC)c(OC)ccc24)CCc2cc4c(cc2-3)OCO4)c(-c2ccc(OC)c(CC=C)c2)c1` here?
Its IC50 is 1.36 µM.

What about the IC50 [2] of the same molecule?
The IC50 was 1.71 µM.

And the IC50 [3]?
The IC50 was 2.97 µM.

And the Activity [10]?
Its Activity is “Active”.

And the IC50 [4]?
Its IC50 is 1.04 µM.

What about the IC50 [5] of the same molecule?
Its IC50 is 1.12 µM.

What about the IC50 [7] of the same molecule?
Its IC50 is 1.56 µM.

What about the IC50 [8] of the same molecule?
The IC50 was 2.96 µM.

Which IC50 [1] does the source give for `C=CCc1ccc(O)c(-c2ccc(OCCCCCCCCc3c4[n+](cc5c(OC)c(OC)ccc35)CCc3cc5c(cc3-4)OCO5)c(CC=C)c2)c1` here?
The IC50 was 1.52 µM.

What about the IC50 [2] of the same molecule?
Its IC50 is 1.84 µM.

And the IC50 [3]?
The IC50 was 4.82 µM.

What about the Activity [10] of the same molecule?
The Activity was “Active”.

And the IC50 [4]?
Its IC50 is 0.77 µM.

What about the IC50 [5] of the same molecule?
The IC50 was 1.74 µM.

What about the IC50 [7] of the same molecule?
Its IC50 is 2.89 µM.

And the IC50 [8]?
Its IC50 is 2.09 µM.

What does the source list for `C=CCc1ccc(OCCCc2c3[n+](cc4c(OC)c(OC)ccc24)CCc2cc4c(cc2-3)OCO4)c(-c2ccc(O)c(CC=C)c2)c1`?
IC50 [1]: 3.03 µM; IC50 [2]: > 5 µM; IC50 [3]: 5.21 µM; Activity [10]: Active; IC50 [4]: 3.71 µM; IC50 [5]: 2.26 µM; IC50 [7]: > 5 µM; IC50 [8]: > 5 µM

For `CCCCCc1c2[n+](cc3c(OC)c(OC)ccc13)CCc1cc3c(cc1-2)OCO3.[I-]`, which Activity [11] is on record?
The Activity was “Active”.

What about the IC50 [4] of the same molecule?
Its IC50 is 29.3 µM.

And the CI [12]?
The CI was 0.79.

What does the source list for `C=CCc1ccc(O)c(-c2ccc(OCCCCC)c(CC=C)c2)c1`?
IC50 [4]: 19.2 µM; CI [13]: 0.79

Which IC50 [1] does the source give for `COc1cccc2c1C(=O)c1c(O)c3c(c(O)c1C2=O)C[C@@](O)(C(=O)CO)C[C@@H]3O[C@H]1C[C@H](N)[C@H](O)[C@H](C)O1` [DOXORUBICIN] here?
The IC50 was 0.71 µM.

What about the IC50 [2] of the same molecule?
The IC50 was 3.08 µM.

And the IC50 [3]?
Its IC50 is 2.24 µM.

And the IC50 [4]?
Its IC50 is 0.67 µM.

And the IC50 [5]?
The IC50 was 0.93 µM.

What about the IC50 [7] of the same molecule?
The IC50 was 5.92 µM.

What about the IC50 [8] of the same molecule?
Its IC50 is 1.73 µM.

Which results are given for `C=CCc1ccc(O)c(-c2ccc(OC)c(CC=C)c2)c1` [METHYLHONOKIOL]?
IC50 [1]: 14.7 µM; IC50 [2]: 22 µM; IC50 [3]: 23.9 µM; IC50 [4]: 17.5 µM; IC50 [5]: 17.9 µM; IC50 [7]: 21.1 µM; IC50 [8]: 16.7 µM

Which results are given for `C=CCc1ccc(OCCCCCc2c3[n+](cc4c(OC)c(OC)ccc24)CCc2cc4c(cc2-3)OCO4)c(-c2ccc(O)c(CC=C)c2)c1`?
IC50 [1]: 1.59 µM; IC50 [2]: 2.9 µM; IC50 [3]: 3.04 µM; Activity [10]: Active; IC50 [4]: 2.32 µM; IC50 [5]: 1.59 µM; IC50 [7]: > 5 µM; IC50 [8]: 3.24 µM

With `C=CCc1ccc(OC)c(-c2ccc(O)c(CC=C)c2)c1` as the molecule, how does the IC50 [1] read?
The IC50 was 24.7 µM.

What about the IC50 [2] of the same molecule?
Its IC50 is over 30 µM.

What about the IC50 [3] of the same molecule?
The IC50 was 35.3 µM.

And the IC50 [4]?
The IC50 was 29.7 µM.

What about the IC50 [5] of the same molecule?
The IC50 was 24.8 µM.

And the IC50 [7]?
Its IC50 is 35.4 µM.

And the IC50 [8]?
The IC50 was 16.4 µM.

With `C=CCc1ccc(O)c(-c2ccc(OCCCc3c4[n+](cc5c(OC)c(OC)ccc35)CCc3cc5c(cc3-4)OCO5)c(CC=C)c2)c1` as the molecule, how does the IC50 [1] read?
The IC50 was 1.56 µM.

And the IC50 [2]?
The IC50 was 3.25 µM.

What about the IC50 [3] of the same molecule?
Its IC50 is 3.56 µM.

And the Activity [10]?
The Activity was “Active”.

What about the IC50 [4] of the same molecule?
The IC50 was 2.19 µM.

What about the IC50 [5] of the same molecule?
The IC50 was 1.17 µM.

What about the IC50 [7] of the same molecule?
Its IC50 is over 5 µM.

What about the IC50 [8] of the same molecule?
The IC50 was 6.02 µM.

Which results are given for `C=CCc1ccc(OCCCCCCCCc2c3[n+](cc4c(OC)c(OC)ccc24)CCc2cc4c(cc2-3)OCO4)c(-c2ccc(O)c(CC=C)c2)c1`?
IC50 [1]: 1.97 µM; IC50 [2]: 2.09 µM; IC50 [3]: 5.77 µM; Activity [10]: Active; IC50 [4]: 1.27 µM; IC50 [5]: 2 µM; IC50 [7]: 2.54 µM; IC50 [8]: 2.48 µM

What does the source list for `C=CCc1ccc(OCCC)c(-c2ccc(OCCCCCc3c4[n+](cc5c(OC)c(OC)ccc35)CCc3cc5c(cc3-4)OCO5)c(CC=C)c2)c1`?
IC50 [1]: 1.41 µM; IC50 [2]: 1.25 µM; IC50 [3]: 3.05 µM; Activity [10]: Active; IC50 [4]: 0.95 µM; IC50 [5]: 1.22 µM; IC50 [7]: 1.95 µM; IC50 [8]: 1.69 µM

For `C=CCc1ccc(OC)c(-c2ccc(OCCCCCc3c4[n+](cc5c(OC)c(OC)ccc35)CCc3cc5c(cc3-4)OCO5)c(CC=C)c2)c1`, which IC50 [1] is on record?
The IC50 was 1.17 µM.

And the IC50 [2]?
Its IC50 is 1.33 µM.

And the IC50 [3]?
The IC50 was 3.43 µM.

What about the Activity [10] of the same molecule?
Its Activity is “Active”.

And the IC50 [4]?
The IC50 was 1.05 µM.

What about the IC50 [5] of the same molecule?
The IC50 was 0.99 µM.

What about the IC50 [7] of the same molecule?
Its IC50 is 1.64 µM.

And the IC50 [8]?
Its IC50 is 1.73 µM.

Which results are given for `COc1ccc2cc3[n+](cc2c1OC)CCc1cc2c(cc1-3)OCO2.[Cl-]` [BERBERINE CHLORIDE]?
IC50 [1]: > 50 µM; IC50 [2]: > 50 µM; Activity [11]: inactive; IC50 [3]: > 50 µM; IC50 [4]: > 50 µM; IC50 [5]: 31.7 µM; IC50 [7]: > 50 µM; IC50 [8]: > 50 µM; CI [14]: >1

Which IC50 [1] does the source give for `C=CCc1ccc(OCCCCCc2c3[n+](cc4c(OC)c(OC)ccc24)CCc2cc4c(cc2-3)OCO4)c(-c2ccc(OCCC)c(CC=C)c2)c1` here?
Its IC50 is 1.68 µM.

What about the IC50 [2] of the same molecule?
The IC50 was 1.66 µM.

What about the IC50 [3] of the same molecule?
Its IC50 is 3.62 µM.

What about the Activity [10] of the same molecule?
Its Activity is “Active”.

What about the IC50 [4] of the same molecule?
The IC50 was 0.92 µM.

What about the IC50 [5] of the same molecule?
The IC50 was 1.43 µM.

What about the IC50 [7] of the same molecule?
The IC50 was 2.39 µM.

And the IC50 [8]?
Its IC50 is 2.56 µM.

For `C=CCc1ccc(OCCC)c(-c2ccc(O)c(CC=C)c2)c1`, which IC50 [1] is on record?
Its IC50 is 14.7 µM.

And the IC50 [2]?
Its IC50 is 14.7 µM.

And the IC50 [3]?
The IC50 was 22.4 µM.

What about the IC50 [4] of the same molecule?
The IC50 was 15.5 µM.

What about the IC50 [5] of the same molecule?
Its IC50 is 17 µM.

What about the IC50 [7] of the same molecule?
Its IC50 is 26.4 µM.

And the IC50 [8]?
Its IC50 is 15.9 µM.

For `C=CCc1ccc(O)c(-c2ccc(OCCC)c(CC=C)c2)c1`, which IC50 [1] is on record?
The IC50 was 14.7 µM.

And the IC50 [2]?
Its IC50 is 21 µM.

And the IC50 [3]?
The IC50 was 27.8 µM.

What about the IC50 [4] of the same molecule?
Its IC50 is 19.1 µM.

And the IC50 [5]?
Its IC50 is 21.1 µM.

What about the IC50 [7] of the same molecule?
The IC50 was 26.5 µM.

And the IC50 [8]?
The IC50 was 17.8 µM.
